Calls of active or inactive are those of the source.
Tests used:
MCF7 [1] = test: Cytotoxicity against human MCF7 ER-positive cells assessed as decrease in cell viability at 5 to 100 uM after 24 hrs by EZ-Cytox assay; type: functional, cell-based
MDA-MB-231 [2] = test: Cytotoxicity against human MDA-MB-231 ER-negative cells assessed as decrease in cell viability at 5 to 100 uM after 24 hrs by EZ-Cytox assay; type: functional, cell-based
MCF7 [3] = test: Cytotoxicity against human MCF7 ER-positive cells assessed as decrease in cell viability after 24 hrs by EZ-Cytox assay; type: functional, cell-based
MDA-MB-231 [4] = test: Cytotoxicity against human MDA-MB-231 ER-negative cells assessed as decrease in cell viability after 24 hrs by EZ-Cytox assay; type: functional, cell-based
MCF7 [5] = test: Cytotoxicity against human MCF7 ER-positive cells assessed as cell viability at 100 uM after 24 hrs by EZ-Cytox assay relative to control; type: functional; settings: MCF7, 24 h, read-out: Activity
MDA-MB-231 [6] = test: Cytotoxicity against human MDA-MB-231 ER-negative cells assessed as cell viability at 100 uM after 24 hrs by EZ-Cytox assay relative to control; type: functional; settings: MDA-MB-231, 24 h, read-out: Activity
MCF7 [7] = test: Induction of apoptosis in human MCF7 ER-positive cells at 100 uM after 24 hrs by Annexin-V/propidium iodide staining-based cytometry relative to control; type: functional
Summary of the method: (§1)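 Cells exposed 24 h (MCF-7 at 50 or 100; MDA-MB-231 at 25 or 50), then stained with Alexa Fluor 488 annexin V conjugate for externalized phosphatidylserine and examined by fluorescence imaging. The read-out is the percentage of annexin-V-positive cells in a total cell count.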

MDA-MB-231 [8] = test: Induction of apoptosis in human MDA-MB-231 ER-negative cells at 50 uM after 24 hrs by Annexin-V/propidium iodide staining-based cytometry relative to control; type: functional; summary of the method: as §1
MCF7 [9] = test: Induction of apoptosis in human MCF7 ER-positive cells assessed as increase in cleaved caspase-8 levels at 50 to 100 uM after 24 hrs by Western blot analysis; type: functional, cell-based
Summary of the method: (§2)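 Western blot of whole cells after 24 h exposure (MCF-7 at 50 or 100; MDA-MB-231 at 25 or 50). Probed for cleavage of caspase-8, -9, -3 and PARP, and for Bax and Bcl-2 expression. The Bax:Bcl-2 ratio is derived from the same blots.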

MDA-MB-231 [10] = test: Induction of apoptosis in human MDA-MB-231 ER-negative cells assessed as increase in cleaved caspase-8 levels at 25 to 50 uM after 24 hrs by Western blot analysis; type: functional, cell-based; summary of the method: as §2
MDA-MB-231 [11] = test: Induction of apoptosis in human MDA-MB-231 ER-negative cells assessed as increase in cleaved caspase-9 levels at 25 to 50 uM after 24 hrs by Western blot analysis; type: functional, cell-based; summary of the method: as §2
MCF7 [12] = test: Induction of apoptosis in human MCF7 ER-positive cells assessed as increase in cleaved caspase-3 levels at 50 to 100 uM after 24 hrs by Western blot analysis; type: functional, cell-based; summary of the method: as §2
MDA-MB-231 [13] = test: Induction of apoptosis in human MDA-MB-231 ER-negative cells assessed as increase in cleaved caspase-3 levels at 25 to 50 uM after 24 hrs by Western blot analysis; type: functional, cell-based; summary of the method: as §2
MCF7 [14] = test: Induction of apoptosis in human MCF7 ER-positive cells assessed as increase in PARP levels at 50 to 100 uM after 24 hrs by Western blot analysis; type: functional, cell-based; summary of the method: as §2
MDA-MB-231 [15] = test: Induction of apoptosis in human MDA-MB-231 ER-negative cells assessed as increase in PARP levels at 25 to 50 uM after 24 hrs by Western blot analysis; type: functional, cell-based; summary of the method: as §2
MCF7 [16] = test: Induction of apoptosis in human MCF7 ER-positive cells assessed as increase in Bax expression levels at 50 to 100 uM after 24 hrs by Western blot analysis; type: functional, cell-based; summary of the method: as §2
MDA-MB-231 [17] = test: Induction of apoptosis in human MDA-MB-231 ER-negative cells assessed as decrease in Bcl-2 expression levels at 25 to 50 uM after 24 hrs by Western blot analysis; type: functional, cell-based; summary of the method: as §2
MCF7 [18] = test: Induction of apoptosis in human MCF7 ER-positive cells assessed as increase in Bax to Bcl-2 ratio at 50 to 100 uM after 24 hrs by Western blot analysis
MDA-MB-231 [19] = test: Induction of apoptosis in human MDA-MB-231 ER-negative cells assessed as increase in Bax to Bcl-2 ratio at 25 to 50 uM after 24 hrs by Western blot analysis

O=C(O[C@@H]1O[C@@H]2COC(=O)c3cc(O)c(O)c(O)c3-c3c(cc(O)c(O)c3O)C(=O)O[C@H]2[C@@H]2OC(=O)c3cc(O)c(O)c(O)c3-c3c(cc(O)c(O)c3O)C(=O)O[C@@H]12)c1cc(O)c(O)c(Oc2c(O)c(O)c(O)c3c2C(=O)O[C@H]2[C@@H]4OC(=O)c5cc(O)c(O)c(O)c5-c5c(cc(O)c(O)c5O)C(=O)O[C@H]4[C@@H](OC(=O)c4cc(O)c(O)c(O)c4)O[C@@H]2COC(=O)c2cc(O)c(O)c(O)c2-3)c1
63%: viability at 100 µM (MDA-MB-231 [6])
69%: viability at 100 µM (MCF7 [5])
33.7%: Activity (MCF7 [7])
active: Activity (MCF7 [1]) | Activity (MDA-MB-231 [2]) | Activity (MCF7 [3]) Dose-dependent effect | Activity (MDA-MB-231 [4]) Dose-dependent effect | Activity (MCF7 [9]) | Activity (MDA-MB-231 [10]) | Activity (MDA-MB-231 [11]) | Activity (MCF7 [12]) | Activity (MDA-MB-231 [13]) | Activity (MCF7 [14]) | Activity (MDA-MB-231 [15]) | Activity (MCF7 [16]) | Activity (MDA-MB-231 [17]) | Bax/Bcl-2 ratio (MCF7 [18]) | Bax/Bcl-2 ratio (MDA-MB-231 [19])
40.7%: Activity (MDA-MB-231 [8])
